Screening results as filed in PubChem.
A1 apoptosis 2 – compounds inhibiting A1, read as caspase activation. caspase activation, % (test concentration not listed). 24,000 tested, under 10 active. MEF A1-2A-BIM cells, caspase-Glo luminescence, 3 h; percent of clofoctol response, DMSO zero; in the data active means caspase activation above about 5.9%
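Material: mouse embryonic fibroblasts co-expressing A1 and BIM (A1-2A-BIM), primed for A1 dependence / Quantity: 2500 cells/well / Buffer or medium: RPMI-1640 growth medium with 10% FBS / Doses: 50 nL compound per well, pinned / Schedule: 3 h compound exposure at 37 °C / Signal: Caspase-Glo luminescence (DEVD substrate) / Measure: Caspase-3/7 activation, seen as rise in luminescence signal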
T cruzi intra – blocks T. cruzi growth inside host cells. intracellular Trypanosoma cruzi in host cells, plate reader. activity score (inhibition), % at 5.01 µM. 22,000 tested, 4.9% active. AID 651903; in the data active means activity score above about 55%;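 further: parasites and compound incubated about four days before reading; 0% = median of neutral control wells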
INS-1E ATP HTS – INS-1E beta cell protection from cytokine death. INS-1E cytokine-induced death, ATP luminescence, 48 h; normalised: neutral wells 0, positive control 100. protection from cytokine-induced ATP loss, % at 10 µM. 20,000 tested, 0.1% active. AID 488910;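 active means mean replicate protection from cytokine-induced ATP loss at least 50% and at least 75% of replicates each reaching 50%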
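Assay system: INS-1E rat insulinoma cells. Amount: 8000 cells per well. Medium: phenol-red-free RPMI with 5% fetal bovine serum. Reagent: IL-1β, TNF-α and IFN-γ cytokine mix. Doses: one compound concentration, pin transfer. Schedule: 48 h co-treatment, 10 min post-lysis read. Detection: CellTiter-Glo luminescence measuring cellular ATP.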
* = called active by the depositor. Shown is part of a subset that was picked to be rich in hits.

For C[C@@H]1CN([C@H](C)CO)C(=O)c2cc(NC(=O)Nc3cccc4ccccc34)ccc2O[C@H]1CN(C)Cc1ccc(Cl)c(Cl)c1 the results were A1 apoptosis 2 -1, T cruzi intra 58* and INS-1E ATP HTS -34.
Screening Cc1ccc(S(=O)(=O)Nc2ccc3c(c2)CC(=O)N([C@H](C)CO)C[C@H](C)[C@H](CN(C)S(=O)(=O)c2ccc(Cl)cc2)O3)cc1 returned T cruzi intra 12 and INS-1E ATP HTS -4.
For CC(C)NC(=O)N(C)C[C@H]1Oc2ccc(NS(=O)(=O)c3cn(C)cn3)cc2C(=O)N([C@@H](C)CO)C[C@H]1C the results were A1 apoptosis 2 -1, T cruzi intra -3 and INS-1E ATP HTS 7.
`C[C@H]1CCCCO[C@@H](CN(C)C(=O)CCCN(C)C)[C@@H](C)CN([C@@H](C)CO)C(=O)c2cc(NS(C)(=O)=O)ccc2O1` gave A1 apoptosis 2 0.
Screening C[C@@H]1CN([C@@H](C)CO)C(=O)c2cccc(NC(=O)CCCCCC(=O)Nc3ccccc3N)c2O[C@@H]1CN(C)S(=O)(=O)c1ccc(F)cc1 returned A1 apoptosis 2 1, T cruzi intra 36 and INS-1E ATP HTS 0.
C[C@H](CO)N1C[C@H](C)[C@H](CN(C)Cc2ccc(C(F)(F)F)cc2)Oc2ccc(NC(=O)Cc3cn(C)c4ccccc34)cc2C1=O was read as A1 apoptosis 2 -1 and T cruzi intra 34.
`C[C@H](CO)N1C[C@H](C)[C@H](CN(C)Cc2ccc(C(=O)Nc3ccccc3N)cc2)Oc2ccc(NS(=O)(=O)c3ccc(Cl)cc3)cc2CC1=O` gave T cruzi intra 60* and INS-1E ATP HTS 41.
For C[C@H](CO)N1C[C@H](C)[C@H](CN(C)Cc2ccc(-c3ccccc3)cc2)Oc2ccc(NC(=O)Nc3ccc4c(c3)OCO4)cc2C1=O the results were A1 apoptosis 2 -2 and T cruzi intra -7.
`C[C@H]1CCCCO[C@@H](CN(C)S(=O)(=O)c2cccs2)[C@@H](C)CN([C@@H](C)CO)C(=O)c2cc(NS(=O)(=O)c3cn(C)cn3)ccc2O1` gave A1 apoptosis 2 0.
C[C@@H]1CN([C@H](C)CO)C(=O)Cc2cc(NC(=O)Nc3cccc4ccccc34)ccc2O[C@@H]1CN(C)Cc1ccccc1 was read as A1 apoptosis 2 2, T cruzi intra 68* and INS-1E ATP HTS -19.
Screening C[C@@H]1CN([C@H](C)CO)C(=O)Cc2cc(NC(=O)Cc3cn(C)c4ccccc34)ccc2O[C@@H]1CN(C)Cc1ccc(C(=O)O)cc1 returned A1 apoptosis 2 0, T cruzi intra -5 and INS-1E ATP HTS 2.
C[C@H]1CN([C@@H](C)CO)C(=O)Cc2cc(NS(=O)(=O)c3cccs3)ccc2O[C@@H]1CN(C)Cc1ccc(-c2ccccc2)cc1 was read as A1 apoptosis 2 -1, T cruzi intra 56* and INS-1E ATP HTS -15.
C[C@@H]1CN([C@H](C)CO)C(=O)c2cccc(NC(=O)c3ccncc3)c2O[C@H]1CN(C)Cc1ccc(Cl)c(Cl)c1 was read as A1 apoptosis 2 -1, T cruzi intra 76* and INS-1E ATP HTS 1.
`COc1ccc(NC(=O)Nc2cccc3c2O[C@H](CN(C)Cc2ccc(C(F)(F)F)cc2)[C@H](C)CN([C@@H](C)CO)C3=O)cc1` gave A1 apoptosis 2 0, T cruzi intra -11 and INS-1E ATP HTS -10.
`Cc1noc(C)c1NC(=O)Nc1cccc2c1O[C@@H](CN(C)C(=O)Nc1ccccc1)[C@@H](C)CN([C@H](C)CO)C2=O` gave A1 apoptosis 2 1, T cruzi intra -21 and INS-1E ATP HTS 9.
Screening C[C@@H]1CCCCO[C@H](CN(C)C(=O)NC2CCCCC2)[C@H](C)CN([C@@H](C)CO)C(=O)c2cc(NC(=O)Nc3ccc(C(F)(F)F)cc3)ccc2O1 returned A1 apoptosis 2 1.
Screening O=C(N/N=C/c1cc(I)cc(I)c1O)c1ccccc1O returned A1 apoptosis 2 -3, T cruzi intra 82* and INS-1E ATP HTS -105.
Screening COc1ccc(S(=O)(=O)N(C)C[C@@H]2Oc3ccc(NS(=O)(=O)c4ccc(Cl)cc4)cc3C(=O)N([C@@H](C)CO)C[C@H]2C)cc1 returned A1 apoptosis 2 0, T cruzi intra 23 and INS-1E ATP HTS -8.
`C[C@H](CO)N1C[C@H](C)[C@@H](CN(C)Cc2ccc(C(F)(F)F)cc2)Oc2c(NC(=O)c3nc4ccccc4s3)cccc2C1=O` gave T cruzi intra 62* and INS-1E ATP HTS -48.
For C[C@@H]1CN([C@@H](C)CO)C(=O)Cc2cc(N(C)C)ccc2O[C@@H]1CN(C)Cc1ccc(Cl)c(Cl)c1 the results were A1 apoptosis 2 -1, T cruzi intra 43 and INS-1E ATP HTS -17.
For C[C@H](CO)N1C[C@H](C)[C@H](CN(C)S(=O)(=O)c2cccs2)Oc2c(NS(=O)(=O)c3ccccc3)cccc2C1=O the results were A1 apoptosis 2 2, T cruzi intra -3 and INS-1E ATP HTS 11.
For C[C@@H]1CCCCO[C@H](CN(C)S(=O)(=O)c2ccc(Cl)cc2)[C@H](C)CN([C@@H](C)CO)C(=O)c2cc(NC(=O)Nc3ccc(C(F)(F)F)cc3)ccc2O1 the results were A1 apoptosis 2 0.
`C[C@H]1CN([C@@H](C)CO)C(=O)c2cccc(N(C)C)c2O[C@H]1CN(C)Cc1ccc(C(=O)Nc2ccccc2N)cc1` gave A1 apoptosis 2 0, T cruzi intra 59* and INS-1E ATP HTS 2.
Screening COc1cccc(S(=O)(=O)N(C)C[C@@H]2Oc3ncc(C#Cc4ccc(OC)c(OC)c4)cc3C(=O)N([C@H](C)CO)C[C@@H]2C)c1 returned A1 apoptosis 2 -1, T cruzi intra 35 and INS-1E ATP HTS -10.
Screening C[C@@H]1CN([C@H](C)CO)C(=O)Cc2cc(NC(=O)Nc3ccc4c(c3)OCO4)ccc2O[C@H]1CN(C)Cc1ccc(C(=O)Nc2ccccc2N)cc1 returned A1 apoptosis 2 -1.
For C[C@@H]1CN([C@H](C)CO)C(=O)Cc2cc(NS(=O)(=O)c3cccs3)ccc2O[C@H]1CN(C)Cc1ccc(C(=O)Nc2ccccc2N)cc1 the results were T cruzi intra 44 and INS-1E ATP HTS 2.
For Cc1ccc(S(=O)(=O)N(C)C[C@@H]2Oc3ccc(NC(=O)Nc4ccc(F)cc4)cc3CC(=O)N([C@@H](C)CO)C[C@@H]2C)cc1 the results were T cruzi intra 13 and INS-1E ATP HTS 0.
For C[C@H](CO)N1C[C@H](C)[C@H](CN(C)Cc2ccc(C(=O)Nc3ccccc3N)cc2)Oc2ccc(NS(=O)(=O)c3cccs3)cc2CC1=O the results were A1 apoptosis 2 0, T cruzi intra 64* and INS-1E ATP HTS 40.
`COc1ccc(CN(C)C[C@@H]2Oc3c(NC(=O)Nc4ccc(C(F)(F)F)cc4)cccc3C(=O)N([C@@H](C)CO)C[C@H]2C)cc1` gave A1 apoptosis 2 0, T cruzi intra 67* and INS-1E ATP HTS -95.
`COc1ccc2nc(Cl)nc(NC3CCCCC3)c2c1` gave A1 apoptosis 2 0.
C[C@@H]1CN([C@@H](C)CO)C(=O)Cc2cc(NS(=O)(=O)c3ccc(F)cc3)ccc2O[C@H]1CN(C)Cc1ccc(Oc2ccccc2)cc1 was read as A1 apoptosis 2 1.
Screening C[C@@H]1CCCCO[C@H](CN(C)Cc2ccc3c(c2)OCO3)[C@@H](C)CN([C@H](C)CO)C(=O)c2cc(NS(=O)(=O)c3ccccc3)ccc2O1 returned A1 apoptosis 2 -1, T cruzi intra 38 and INS-1E ATP HTS -11.
`O=C(N/N=C/c1cccnc1Cl)c1ccccn1` gave A1 apoptosis 2 -7, T cruzi intra -8 and INS-1E ATP HTS 0.
CC(C)NC(=O)Nc1ccc2c(c1)CC(=O)N([C@@H](C)CO)C[C@@H](C)[C@@H](CN(C)Cc1ccc(-c3ccccc3)cc1)O2 was read as A1 apoptosis 2 0, T cruzi intra 32 and INS-1E ATP HTS -24.
For C[C@@H]1CN([C@@H](C)CO)C(=O)c2cccc(NC(=O)c3cnccn3)c2O[C@H]1CN(C)Cc1ccc(C(F)(F)F)cc1 the results were A1 apoptosis 2 -2, T cruzi intra 15 and INS-1E ATP HTS -1.
